Test results taken from ChEMBL document CHEMBL2057128, “Chemoenzymatic synthesis and biological evaluation of 2- and 3-hydroxypyridine derivatives against Leishmania mexicana” (Bioorg Med Chem, 2012).
In brackets after ≈: the same amount, converted by molar mass. Activity calls are given as the source filed them. The rule behind the calls is not given here.

The compounds below were run on Leishmania mexicana (assay: Antileishmanial activity against promastigote form of Leishmania mexicana from 10 to 50 ug/mL measured every 2 days for 10 days by neubauer chamber analysis). Details: not given.
Assay type: functional, organism-based
How it was run: (§1)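 Promastigotes grown at 28 °C in cell-free medium (Na2HPO4, KCl, glucose, pH about 7.5) supplemented after sterilization with penicillin (100 IU/mL), streptomycin, haemin and 20% v/v heat-inactivated fetal calf serum. Cultures started from exponential-phase inocula, shaken manually twice daily, compounds added with DMSO at 0.1% final. Parasites counted in a Neubauer chamber every two days over 10 days.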
For `CC(=O)OCCCCCCCOc1ccccn1`, the Activity was “inactive”.
In the case of `CCC(=O)OCCCCCCCCCCCOc1ccccn1`, the Activity is reported as “inactive”.
In the case of `OCCCCCCCCCOc1cccnc1`, the Activity is reported as “inactive”.
`CC(=O)OCCCCCCCCCOc1ccccn1` was tested, and the Activity was “inactive”.
For `OCCCCCCCCCCCOc1cccnc1`, the Activity was “inactive”.
For `OCCCCCCCCCOc1ccccn1`, the Activity was “inactive”.
For `OCCCCCCOc1cccnc1`, the Activity was “inactive”.
With `CC(=O)OCCCCCCCCCCCOc1ccccn1` the Activity was “inactive”.
For `OCCCCCCCCOc1cccnc1`, the Activity was “inactive”.
`CC(=O)OCCCCCCCCCCCOc1cccnc1` was tested, and the Activity was “inactive”.
In the case of `OCCCCCCCCCCCOc1ccccn1`, the Activity is reported as “inactive”.
In the case of `OCCCCCCCCCCOc1cccnc1`, the Activity is reported as “inactive”.
With `CC(=O)OCCCCCCOc1cccnc1` the Activity was “inactive”.
With `OCCCCCCCOc1cccnc1` the Activity was “inactive”.
For `CC(=O)OCCCCCCCCCCOc1ccccn1`, the Activity was “inactive”.
With `OCCCCCCCCCCOc1ccccn1` the Activity was “inactive”.
With `CC(=O)OCCCCCCCCCCCCOc1ccccn1` the Activity was “inactive”.
`OCCCCCCCOc1ccccn1` was tested, and the Activity was “inactive”.
In the case of `OCCCCCCCCOc1ccccn1`, the Activity is reported as “inactive”.
With `CC(=O)OCCCCCCCCOc1cccnc1` the Activity was “inactive”.
For `CC(=O)OCCCCCCOc1ccccn1`, the Activity was “inactive”.
In the case of `OCCCCCCOc1ccccn1`, the Activity is reported as “inactive”.
With `OCCCCCCCCCCCCOc1ccccn1` the Activity was “inactive”.
In the case of `CCC(=O)OCCCCCCCCCCCOc1cccnc1`, the Activity is reported as “inactive”.
In the case of `CC(=O)OCCCCCCCCOc1ccccn1`, the Activity is reported as “inactive”.
With `CC(=O)OCCCCCCCOc1cccnc1` the Activity was “inactive”.

The compounds below were run on Leishmania mexicana (assay: Growth inhibition of promastigote form of Leishmania mexicana at 10 ug/mL measured after 6 days by neubauer chamber analysis). Details: 144 h, read-out: GI.
Assay type: functional
How it was run: as §1
In the case of `CC(=O)OCCCCCCCCCCCCOc1cccnc1`, the inhibition of growth at 10 µg/mL is reported as 25%.
`OCCCCCCCCCCCCOc1cccnc1` was tested, and the inhibition of growth at 10 µg/mL was 25%.

The compounds below were run on Leishmania mexicana (assay: Growth inhibition of promastigote form of Leishmania mexicana at 20 ug/mL measured after 1 day by neubauer chamber analysis). Details: 24 h, read-out: GI.
Assay type: functional
For `CC(=O)OCCCCCCCCCCCCOc1cccnc1`, the inhibition of growth at 20 µg/mL was 50%.
`OCCCCCCCCCCCCOc1cccnc1` gave an inhibition of growth at 20 µg/mL of 50%.

These compounds were tested on Leishmania mexicana (assay: Growth inhibition of promastigote form of Leishmania mexicana at 20 ug/mL measured after 10 days by neubauer chamber analysis). Details: 240 h, read-out: GI.
Assay type: functional
How it was run: as §1
Compound `CC(=O)OCCCCCCCCCCCCOc1cccnc1` has an inhibition of growth at 20 µg/mL of 80%.
Compound `OCCCCCCCCCCCCOc1cccnc1` has an inhibition of growth at 20 µg/mL of 95%.

These compounds were tested on Leishmania mexicana (assay: Antileishmanial activity against promastigote form of Leishmania mexicana measured every 2 days for 10 days by neubauer chamber analysis). Details: not given.
Assay type: functional, organism-based
How it was run: as §1
`CC(=O)OCCCCCCCCCCOc1cccnc1` showed an IC50 of 20 µg/mL (≈ 68.2 µM).
`CC(=O)OCCCCCCCCCCCCOc1cccnc1` gave an IC50 of 12 µg/mL (≈ 37.3 µM).
Work on `CN[C@@H]1[C@@H](O)[C@@H](O[C@@H]2[C@@H](O)[C@H](O[C@H]3O[C@H]([C@@H](C)O)[C@@H](O)[C@H](O)[C@H]3N)[C@@H](N)C[C@H]2N)OC[C@]1(C)O` [GENETICIN] yielded an IC50 of 50 µg/mL (≈ 101 µM).
Work on `OCCCCCCCCCCCCOc1cccnc1` yielded an IC50 of 16 µg/mL (≈ 57.3 µM).
